Rows were chosen to be rich in hits. Some 1.9% of all compounds tested hit in one or more screens of this group.
core dimer inh: blocks dimerization of HCV core protein | TR-FRET GST/Flag-core106 dimerization, 1536-well | inhibition, % at 5 µM | hit rate 0.33% among 300,000 | AID 1899;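 active = inhibition above the mean of all tested compounds plus 3 SD, set per screening campaign, cut at about 45% in these data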
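assay system = GST-tagged and Flag-tagged HCV core protein residues 1-106 | controls = unlabelled core106 and no-GST-core106 wells | incubation = compound-protein-antibody incubation 4 h at 22.5 °C | probe or stimulus = Eu donor and XL665 acceptor anti-tag antibodies | read-out = % inhibition based on acceptor/donor emission ratio | signal = TR-FRET 671 and 617 nm emission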
Rce1 inh: inhibitors of yeast Ras-converting enzyme; hit rate 0.27% among 290,000; calls only; yeast membranes, quenched prenylated peptide cleavage fluorescence;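 active = fall in fluorescence gain of 50% or more versus controls, with final raw signal at or below 3038400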;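 note: plate controls were neutral control wells for no effect and wells lacking membranes for full effect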
NadD block: blocks S. aureus nicotinate mononucleotide adenylyltransferase. purified NadD enzyme, colorimetric absorbance read-out. inhibition, % at 20 µM. hit rate 0.78% among 360,000; in the data active = inhibition above about 26%
DSG3 Ab inh: inhibitors of pemphigus antibody binding to human desmoglein-3 | P32926 | DSG3-coupled beads, scFv-anti-DSG3-GFP binding, flow cytometry; hits give low values | binding (percent of control), % at 10 µM | hit rate 0.48% among 310,000;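 active = binding more than 3 SD below its plate's average and above zero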;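 note: hits lower antibody fragment binding to DSG3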
Target sequence (P32926 whole entry, looked up, the tested form may be a part): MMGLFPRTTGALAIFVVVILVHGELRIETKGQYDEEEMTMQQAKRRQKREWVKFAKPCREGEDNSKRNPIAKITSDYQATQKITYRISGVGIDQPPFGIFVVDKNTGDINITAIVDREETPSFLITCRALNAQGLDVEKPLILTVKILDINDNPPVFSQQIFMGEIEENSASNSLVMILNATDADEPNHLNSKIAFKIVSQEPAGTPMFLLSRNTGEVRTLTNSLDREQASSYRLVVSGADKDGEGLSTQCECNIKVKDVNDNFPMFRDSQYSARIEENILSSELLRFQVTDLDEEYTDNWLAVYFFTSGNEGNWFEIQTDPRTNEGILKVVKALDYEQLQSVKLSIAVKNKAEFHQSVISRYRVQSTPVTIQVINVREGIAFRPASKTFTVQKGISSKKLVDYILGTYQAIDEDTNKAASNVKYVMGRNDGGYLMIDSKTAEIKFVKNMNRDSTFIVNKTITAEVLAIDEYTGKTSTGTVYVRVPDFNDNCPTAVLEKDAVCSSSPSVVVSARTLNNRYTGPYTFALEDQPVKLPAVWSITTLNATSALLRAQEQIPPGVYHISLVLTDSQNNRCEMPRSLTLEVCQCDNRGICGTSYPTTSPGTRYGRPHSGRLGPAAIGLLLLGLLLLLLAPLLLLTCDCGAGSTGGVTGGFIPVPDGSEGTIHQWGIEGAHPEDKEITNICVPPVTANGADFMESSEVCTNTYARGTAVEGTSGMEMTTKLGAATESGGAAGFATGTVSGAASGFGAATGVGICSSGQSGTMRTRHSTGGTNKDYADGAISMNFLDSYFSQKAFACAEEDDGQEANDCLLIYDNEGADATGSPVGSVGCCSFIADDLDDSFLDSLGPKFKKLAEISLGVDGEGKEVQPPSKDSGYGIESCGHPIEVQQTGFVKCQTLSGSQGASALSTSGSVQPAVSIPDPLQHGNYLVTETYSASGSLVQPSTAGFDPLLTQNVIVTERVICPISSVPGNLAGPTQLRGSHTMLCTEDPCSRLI
Tb MetRS inh: blocks T. brucei methionyl-tRNA synthetase activity. inhibition, % at 11.9 µM. purified T. brucei MetRS, ATP depletion, Kinase-Glo luminescence. AID 624268. hit rate 0.4% among 360,000;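 active = inhibition above a per-plate cutoff of the control wells' mean inhibition plus 3 SD, cut at about 5.5% in these data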;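 note: 0% = DMSO wells median and 100% = median of wells with control inhibitor compound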
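Material: parasite MetRS enzyme / Replication: singlicate, one well per compound / Signal: luminescence of leftover ATP / Schedule: 2 h aminoacylation at 25 °C after 15 min preincubation / Medium: HEPES-MgCl2-KCl buffer plus DTT, spermine, BSA, pyrophosphatase / Doses: 11.9 µM single point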
* marks the source's active call; other numbers are inactive results; i = inactive; . = no result given; + = active, no number.

SMILES	core dimer inh	Rce1 inh	NadD block	DSG3 Ab inh	Tb MetRS inh
COc1ccccc1/C=N/NC(=O)C1=NNC(c2ccccc2)(c2ccccc2)C1	54*	i	.	.	.
COC(=O)CCCC1=CC2=CC(=O)C(C)(OC(=O)C3CCCC3)C(=O)C2=CO1 (configuration not stated)	64*	i	.	92	.
CC1(C(=O)N(CC(=O)NC2CCCC2)Cc2ccco2)CC(=O)N=C2C=CC=CN21 (configuration not stated)	1	+	-1	101	0
COC(=O)/C=c1/s/c(=C(\C#N)C(=O)NCc2ccco2)n(-c2ccc(C)cc2)c1=O	57*	i	14	.	-1
COc1ccc(N2CCN(S(=O)(=O)c3cccc(C(F)(F)F)c3)CC2)cc1	2	i	-6	-25*	1
Cc1nccn1CC(=O)c1ccc(O)c(O)c1	.	.	2	97	0
CNC(=S)N=Nc1c(O)[nH]c2ccc(C(C)C)cc12	-6	i	-2	101	0
O=C(Nc1ccc(Cl)c([N+](=O)[O-])c1)Nc1nc2ccccc2s1	10	i	.	.	.
COc1cc(/C=C(\NC(C)=O)C(=O)NC(C)(C)C)ccc1OC(C)=O	-2	i	-1	90	-1
O=[N+]([O-])c1ccc(Cl)c(CN2CCN(c3ncccn3)CC2)c1	4	i	-4	110	-1
COc1cc(/C=N/NC(=O)COc2c(C)cc([N+](=O)[O-])cc2C)ccc1OC(=O)c1ccccc1	31	i	27	84	-1
O=C(N/N=C/C=C/c1ccccc1[N+](=O)[O-])c1cc(-c2cccnc2)nc2ccccc12	6	i	22	95	0
O=C(CSc1nc(O)cc(=O)n1-c1ccccc1)Nc1ccc2c3c(cccc13)CC2	17	i	9	41*	-1
CC(/C=N/NC(=O)c1cc(-c2ccc(Cl)cc2)nc2ccccc12)=C\c1ccco1	88*	i	2	75	0
O=C(Nc1ccc(F)cc1)Nc1ccc(S(=O)(=O)N2CCCC2)cc1	.	.	-4	107	1
CN1CCN(c2ccc(NC(=O)c3cccc(OCc4ccccc4)c3)cc2)CC1	-13	i	1	123	0
CC1CCN(C(=O)C2CCN(S(=O)(=O)c3ccc(-n4cnnn4)cc3)CC2)CC1	1	+	-4	98	0
CCc1cccc(NC(=O)Cn2c3[n+](c4ccc(C(F)(F)F)cc42)CCCCC3)c1	-7	i	12	93	0
CC(C)CN(C(=O)c1ccc(-n2cncn2)c([N+](=O)[O-])c1)C1CCS(=O)(=O)C1 (configuration not stated)	2	i	1	101	2
CC(=O)N=c1sc(S(N)(=O)=O)nn1C	1	i	-3	-12*	-1
CCOC1=C/C(=C/c2c(N)n3nc(-c4ccccc4)sc3nc2=O)C=CC1=O	.	i	43*	102	-1
Cc1ccc(C2C(/C=C3/SC(=S)NC3=O)=C(c3cccs3)Oc3ccccc32)cc1 (configuration not stated)	32	i	60*	121	0
CC(=O)Nc1ccc(OCc2cn(CC(=O)c3ccc(O)cc3)nn2)cc1	.	.	32*	101	-1
COCCn1c(=NC(=O)c2ccc(S(=O)(=O)N3CCOCC3)cc2)sc2cc(S(N)(=O)=O)ccc21	3	i	5	102	0
O=C(O)CN1C(=O)/C(=C\c2cn(-c3ccccc3)nc2-c2ccccc2)SC1=S	16	i	31*	94	0
SMILES	core dimer inh	Rce1 inh	NadD block	DSG3 Ab inh	Tb MetRS inh
Cc1cccc2sc(N(CCN(C)C)C(=O)c3ccc4ccccc4c3)nc12	-10	+	-4	103	-1
COc1ccccc1NC(=O)CN(c1ccc(C23CC4CC(CC(C4)C2)C3)cc1)S(C)(=O)=O	14	+	8	104	0
O=C(COc1ccc2ccc(=O)oc2c1)NCCc1c[nH]c2ccc(F)cc12	7	+	-5	95	0
COc1cccc(/C=C2/SC(=S)N(CC(=O)NNC(=O)c3ccccc3OC)C2=O)c1	2	i	39*	.	0
O=C1C(Cl)=C(N2CCCCCC2)C(=O)N1c1ccc(Cl)cc1	26	i	0	126	0
CCOC(=O)C1CCCCN1Cc1cn(C)nc1-c1ccccc1F (configuration not stated)	-4	i	0	88	-1
FC(F)(F)c1ccc(CSc2ccccn2)cc1	0	i	2	107	-1
Cc1cc(/C=C(/C#N)c2nc3ccccc3[nH]2)c(C)n1-c1cccc([N+](=O)[O-])c1	43	i	41*	91	-1
